Source: ChEMBL document CHEMBL5058577, “EUbOPEN Chemogenomics Library 2 (Multiplex)” (2022)

Tested on: HEK-293T
Assay: Multiplex assay against HEK293T
Type: toxicity, cell-based
Settings: human
In short: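 Values for tubulin, mitochondrial-mass and membrane-permeability phenotypes are per cents of cells with healthy nuclei. These cells were identified by CellPathfinder machine-learning gating of live cells that had been stained at seeding with Hoechst33342, BioTracker Green Microtubule Cytoskeleton Dye, MitoTracker Red and Annexin V Alexa Fluor 680 and imaged on a CQ1 microscope at 37°C and 5% CO2 after compound addition. The gating first set Hoechst high-intensity objects apart from normal cells, then split normal cells into healthy, pyknosed or fragmented nuclei, and pyknosed cells into mitotic or apoptotic.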

[1] = 12 h, 1 µM, compound concentration 1 uM, replicate 1
[2] = 12 h, 1 µM, compound concentration 1 uM, replicate 2
[3] = 12 h, 10 µM, compound concentration 10 uM, replicate 1
[4] = 12 h, 10 µM, compound concentration 10 uM, replicate 2
[5] = 24 h, 1 µM, compound concentration 1 uM, replicate 1
[6] = 24 h, 1 µM, compound concentration 1 uM, replicate 2
[7] = 24 h, 10 µM, compound concentration 10 uM, replicate 1
[8] = 24 h, 10 µM, compound concentration 10 uM, replicate 2
[9] = 48 h, 1 µM, compound concentration 1 uM, replicate 1
[10] = 48 h, 1 µM, compound concentration 1 uM, replicate 2
[11] = 48 h, 10 µM, compound concentration 10 uM, replicate 1
[12] = 48 h, 10 µM, compound concentration 10 uM, replicate 2

With COc1cc2nc(N3CCN(C(=O)c4ccco4)CC3)nc(N)c2cc1OC.Cl [PRAZOSIN HYDROCHLORIDE] the “Population Apoptotic (%)” value [1] was 32%, the “Population Fragmented Nuclei (%)” value [1] was 10% and the “Population Healthy Nuclei (%)” value [1] was 77%. For the same compound, the “Population Hoechst High Intensity Objects (%)” value [1] was 6%, the “Population Membrane Permeable-Phenotype (%)” value [1] was 0% and the “Population Mitochondria Different-Phenotype (%)” value [1] was 35%. For the same compound, the “Population Mitotic Cells (%)” value [1] was 67%, the “Population Normal (%)” value [1] was 93% and the “Population Pyknosed Nuclei (%)” value [1] was 11%. The “Population Tubulin-Different-Phenotype (%)” value [1] was 23%, the “Total Cell Count” value [1] was 448 and the “Population Apoptotic (%)” value [2] was 56%. The “Population Fragmented Nuclei (%)” value [2] was 6%, the “Population Mitochondria Different-Phenotype (%)” value [2] was 66% and the “Population Mitotic Cells (%)” value [2] was 43%. The “Population Pyknosed Nuclei (%)” value [2] was 16%, the “Population Tubulin-Different-Phenotype (%)” value [2] was 22% and the “Total Cell Count” value [2] was 290. The “Population Apoptotic (%)” value [3] was 38%, the “Population Fragmented Nuclei (%)” value [3] was 9% and the “Population Healthy Nuclei (%)” value [3] was 75%. For the same compound, the “Population Hoechst High Intensity Objects (%)” value [3] was 10%, the “Population Membrane Permeable-Phenotype (%)” value [3] was 0% and the “Population Mitochondria Different-Phenotype (%)” value [3] was 62%. For the same compound, the “Population Mitotic Cells (%)” value [3] was 61%, the “Population Normal (%)” value [3] was 89% and the “Population Pyknosed Nuclei (%)” value [3] was 14%. The “Population Tubulin-Different-Phenotype (%)” value [3] was 45%, the “Total Cell Count” value [3] was 348 and the “Population Apoptotic (%)” value [4] was 55%. For the same compound, the “Population Fragmented Nuclei (%)” value [4] was 5%, the “Population Healthy Nuclei (%)” value [4] was 77% and the “Population Hoechst High Intensity Objects (%)” value [4] was 9%. The “Population Mitochondria Different-Phenotype (%)” value [4] was 61%, the “Population Mitotic Cells (%)” value [4] was 44% and the “Population Normal (%)” value [4] was 90%. For the same compound, the “Population Pyknosed Nuclei (%)” value [4] was 16%, the “Population Tubulin-Different-Phenotype (%)” value [4] was 25% and the “Total Cell Count” value [4] was 404. The “Population Apoptotic (%)” value [5] was 38%, the “Population Fragmented Nuclei (%)” value [5] was 9% and the “Population Healthy Nuclei (%)” value [5] was 82%. For the same compound, the “Population Hoechst High Intensity Objects (%)” value [5] was 3%, the “Population Membrane Permeable-Phenotype (%)” value [5] was 0% and the “Population Mitochondria Different-Phenotype (%)” value [5] was 25%. The “Population Mitotic Cells (%)” value [5] was 61%, the “Population Normal (%)” value [5] was 96% and the “Population Pyknosed Nuclei (%)” value [5] was 7%. The “Population Tubulin-Different-Phenotype (%)” value [5] was 10%, the “Total Cell Count” value [5] was 660 and the “Population Apoptotic (%)” value [6] was 51%. The “Population Healthy Nuclei (%)” value [6] was 80%, the “Population Hoechst High Intensity Objects (%)” value [6] was 5% and the “Population Mitochondria Different-Phenotype (%)” value [6] was 45%. For the same compound, the “Population Mitotic Cells (%)” value [6] was 48%, the “Population Normal (%)” value [6] was 94% and the “Population Pyknosed Nuclei (%)” value [6] was 10%. For the same compound, the “Population Tubulin-Different-Phenotype (%)” value [6] was 16%, the “Total Cell Count” value [6] was 364 and the “Population Apoptotic (%)” value [7] was 50%. For the same compound, the “Population Fragmented Nuclei (%)” value [7] was 12%, the “Population Healthy Nuclei (%)” value [7] was 77% and the “Population Hoechst High Intensity Objects (%)” value [7] was 5%. For the same compound, the “Population Membrane Permeable-Phenotype (%)” value [7] was 0%, the “Population Mitochondria Different-Phenotype (%)” value [7] was 40% and the “Population Mitotic Cells (%)” value [7] was 50%. For the same compound, the “Population Normal (%)” value [7] was 94%, the “Population Pyknosed Nuclei (%)” value [7] was 9% and the “Population Tubulin-Different-Phenotype (%)” value [7] was 32%. The “Total Cell Count” value [7] was 463, the “Population Apoptotic (%)” value [8] was 54% and the “Population Fragmented Nuclei (%)” value [8] was 11%. The “Population Healthy Nuclei (%)” value [8] was 78%, the “Population Membrane Permeable-Phenotype (%)” value [8] was 1% and the “Population Mitochondria Different-Phenotype (%)” value [8] was 42%. For the same compound, the “Population Mitotic Cells (%)” value [8] was 45%, the “Population Pyknosed Nuclei (%)” value [8] was 10% and the “Population Tubulin-Different-Phenotype (%)” value [8] was 20%. For the same compound, the “Total Cell Count” value [8] was 534, the “Population Apoptotic (%)” value [9] was 36% and the “Population Fragmented Nuclei (%)” value [9] was 17%. The “Population Healthy Nuclei (%)” value [9] was 76%, the “Population Hoechst High Intensity Objects (%)” value [9] was 1% and the “Population Membrane Permeable-Phenotype (%)” value [9] was 1%. For the same compound, the “Population Mitochondria Different-Phenotype (%)” value [9] was 16%, the “Population Mitotic Cells (%)” value [9] was 63% and the “Population Normal (%)” value [9] was 98%. For the same compound, the “Population Pyknosed Nuclei (%)” value [9] was 5%, the “Population Tubulin-Different-Phenotype (%)” value [9] was 8% and the “Total Cell Count” value [9] was 1114. For the same compound, the “Population Apoptotic (%)” value [10] was 38%, the “Population Fragmented Nuclei (%)” value [10] was 16% and the “Population Hoechst High Intensity Objects (%)” value [10] was 2%. The “Population Membrane Permeable-Phenotype (%)” value [10] was 0%, the “Population Mitochondria Different-Phenotype (%)” value [10] was 23% and the “Population Mitotic Cells (%)” value [10] was 61%. The “Population Normal (%)” value [10] was 97%, the “Population Pyknosed Nuclei (%)” value [10] was 6% and the “Population Tubulin-Different-Phenotype (%)” value [10] was 9%. The “Total Cell Count” value [10] was 636, the “Population Apoptotic (%)” value [11] was 33% and the “Population Fragmented Nuclei (%)” value [11] was 17%. For the same compound, the “Population Healthy Nuclei (%)” value [11] was 75%, the “Population Hoechst High Intensity Objects (%)” value [11] was 4% and the “Population Membrane Permeable-Phenotype (%)” value [11] was 2%. The “Population Mitochondria Different-Phenotype (%)” value [11] was 32%, the “Population Mitotic Cells (%)” value [11] was 66% and the “Population Normal (%)” value [11] was 95%. For the same compound, the “Population Pyknosed Nuclei (%)” value [11] was 7%, the “Population Tubulin-Different-Phenotype (%)” value [11] was 17% and the “Total Cell Count” value [11] was 693. The “Population Apoptotic (%)” value [12] was 23%, the “Population Fragmented Nuclei (%)” value [12] was 14% and the “Population Healthy Nuclei (%)” value [12] was 78%. The “Population Membrane Permeable-Phenotype (%)” value [12] was 1%, the “Population Mitochondria Different-Phenotype (%)” value [12] was 21% and the “Population Mitotic Cells (%)” value [12] was 76%. The “Population Tubulin-Different-Phenotype (%)” value [12] was 11% and the “Total Cell Count” value [12] was 778.
